The source made the active and inactive calls.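 How the source made its calls: active means PAD4 enzyme activity blocked 50% or more; inactive means under 50% inhibition.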
Target: Protein-arginine deiminase type-4 (Homo sapiens) (UniProt Q9UM07)
Experiment: recombinant human PAD4 activity inhibition – biochemical, BAEE substrate, colorimetric citrulline readout, late-stage follow-up (AID 588559)
Conditions: colorimetric citrulline detection, at 100 µM, hits give high values
Procedure, shortened: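 system = recombinant PAD4 | quantity = 0.2 µM PAD4 enzyme | timing = 15 min enzyme–compound preincubation, then 15 min BAEE reaction, 37 °C | signal = colorimetric citrulline absorbance at 540 nm | measure = % inhibition versus DMSO | control set = DMSO-treated PAD4 as uninhibited reference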

Chain of Protein-arginine deiminase type-4 (Homo sapiens) (Q9UM07 whole entry, looked up): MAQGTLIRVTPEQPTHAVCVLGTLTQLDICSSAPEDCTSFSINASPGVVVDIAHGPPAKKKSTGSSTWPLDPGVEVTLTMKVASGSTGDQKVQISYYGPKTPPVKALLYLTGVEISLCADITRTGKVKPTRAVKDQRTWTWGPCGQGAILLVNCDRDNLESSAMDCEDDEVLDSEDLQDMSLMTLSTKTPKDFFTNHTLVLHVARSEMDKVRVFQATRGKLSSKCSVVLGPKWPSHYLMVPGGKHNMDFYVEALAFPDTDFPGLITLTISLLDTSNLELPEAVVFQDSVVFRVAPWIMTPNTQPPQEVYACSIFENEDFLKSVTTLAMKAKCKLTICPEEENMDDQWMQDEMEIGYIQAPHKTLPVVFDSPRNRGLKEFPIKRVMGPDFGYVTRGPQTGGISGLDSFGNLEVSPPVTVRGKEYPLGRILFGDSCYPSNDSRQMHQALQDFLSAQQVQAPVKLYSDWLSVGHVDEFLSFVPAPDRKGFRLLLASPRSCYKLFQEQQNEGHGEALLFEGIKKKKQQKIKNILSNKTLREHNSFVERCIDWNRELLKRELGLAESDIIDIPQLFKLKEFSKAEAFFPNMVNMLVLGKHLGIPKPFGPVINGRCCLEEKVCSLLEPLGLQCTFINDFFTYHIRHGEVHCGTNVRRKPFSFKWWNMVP

Compound | inhibition
COC(=O)c1cccc(-c2ccc3c(n2)C(=O)C(N)=CC3=O)n1 | 91%
O=C(O)c1cccc(-c2ccc3ccc(Br)c(OCc4ccccc4)c3n2)n1 | -8% (inactive)
COC(=O)c1nc(C(C)=O)c2[nH]c3ccccc3c2c1C | 0% (inactive)
COC(=O)c1nc(C(=O)OC)c(N)c(-c2ccccc2Br)c1C | 9% (inactive)
COC(=O)c1nnc(C(=O)OC)c(-c2ccc3cc(OC)ccc3n2)n1 | -2% (inactive)
NC1=CC(=O)c2ccc(-c3ccccn3)nc2C1=O | 88%
COc1ccc2ncccc2c1[N+](=O)[O-] | -12% (inactive)
COC(=O)c1nnc(C(=O)OC)c(-c2ccc3c([N+](=O)[O-])c(OC)ccc3n2)n1 | -12% (inactive)
NC1=C(N)C(=O)c2ccccc2C1=O | 97%
O=C1C(O)=C(O)C(=O)c2ncccc21 | 98%
COC(=O)c1cc(-c2ccccc2)c(C(=O)OC)c(-c2ccc3ccccc3n2)n1 | -11% (inactive)
COC(=O)c1cccc(-c2ccc3ccc(Br)c(O)c3n2)n1 | 27% (inactive)
COC(=O)c1nc(-c2ccc3c(n2)C(=O)C(Br)=CC3=O)c2[nH]c3ccccc3c2c1C | 0% (inactive)
CCOC(=O)c1nc(C(=O)OCC)c(C(=O)OCC)c(-c2ccc(OC)c(OC)c2OCc2ccccc2)c1C | 2% (inactive)
O=C1C(Br)=CC(=O)c2ncccc21 | 97%
COc1ccc2nc(C#N)ccc2c1[N+](=O)[O-] | -13% (inactive)
COC1=C(I)C(=O)c2nc(C#N)ccc2C1=O | 98%
COC1=C(Br)C(=O)c2ncccc2C1=O | 90%
COC(=O)c1nc(C(=O)OC)c(NC(C)=O)c(-c2ccccc2Br)c1C | 67%
O=C1C=C(Br)C(=O)c2ncccc21 | 100%
COC(=O)c1cccc(-c2ccc3c(n2)C(=O)C(Br)=CC3=O)n1 | 90%
NC1=CC(=O)c2ccc(-c3cccc(C(=O)O)n3)nc2C1=O | 98%
COc1ccc2nc(C#N)ccc2c1 | -10% (inactive)
COC1=CC(=O)c2nc(C#N)ccc2C1=O | 98%
COC(=O)c1nnc(C(=O)OC)c(-c2ccc3ccccc3n2)n1 | -21% (inactive)
NC1=CC(=O)c2ccc(-c3cc(C(=O)O)ccc3N)nc2C1=O | 97%
COC1=C(Br)C(=O)c2nc(-c3ccccn3)ccc2C1=O | 98%
NC1=CC(=O)c2cccnc2C1=O | 98%
COC1=C(N)C(=O)c2ncccc2C1=O | 99%

From PubChem BioAssay AID588559 (The Scripps Research Institute Molecular Screening Center, 2011)
